From ChEMBL document CHEMBL5223075, “Discovery of thienothiazolocarboxamide analogues as novel anti-tubercular agent” (Bioorg Med Chem, 2020)
Converted amounts (≈) assume the structure as drawn.

How the values were obtained:
[1] = Solubility of the compound at pH 2.1; format: physicochemical; settings: buffer
[2] = system: Mycobacterium tuberculosis; experiment: Antitubercular activity against Mycobacterium tuberculosis H37Rv ATCC 27294 expressing the green fluorescence protein infected in mouse RAW264.7 cells assessed as inhibition of bacterial growth pre-infected with cell followed by compound addition and measured after 5 days by Hoechst 33342 staining based analysis; format: functional, organism-based; settings: H37Rv ATCC 27294, RAW264.7, 120 h
How it was run: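 RAW 264.7 cells, passages 2-9, were infected with washed H37Rv-GFP at MOI 20 for 2 h at 37°C with shaking. Cells were washed and plated at 20,000/well over 2-fold compound dilutions for 5 days. Nuclei were stained with 5 µM Hoechst (final) and 3 fields/well imaged. Four parameters (cell count, bacterial area, area per infected cell, infected-cell ratio) were each fitted by 4-parameter sigmoid, and the IC50s averaged.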

[3] = Metabolic stability in mouse liver microsome assessed as phase I mediated metabolite formation by measuring half-life; format: ADME; settings: microsomes
[4] = Metabolic stability in human liver microsome assessed as phase I mediated metabolite formation by measuring half-life; format: ADME; settings: microsomes
[5] = Solubility of the compound at pH 7.4; format: physicochemical; settings: buffer
[6] = system: Mycobacterium tuberculosis; experiment: Antitubercular activity against Mycobacterium tuberculosis H37Rv ATCC 27294 expressing the green fluorescence protein assessed as inhibition of bacterial growth by measuring GFP fluorescence incubated for 5 days by fluorescence based plate reader analysis; format: functional, organism-based; settings: H37Rv ATCC 27294, 120 h
How it was run: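 H37Rv-GFP was grown 14 days in 7H9/OADC/Tween/glycerol/hygromycin, washed, and seeded at ~3×10^6 CFU/mL. Compounds were given as 10-point 2-fold series starting at 20 or 1 µM, in 1% DMSO final. Plates ran 5 days at 37°C, 5% CO2, with rifampicin 1 µg/mL as positive control. GFP fluorescence was read and IC50 taken from a 4-parameter sigmoid fit.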

Compound	solubility [1]	IC50 [2]	t1/2 [3]	t1/2 [4]	solubility [5]	IC50 [6]
Cc1nc2cc(NC(=O)c3cc4sc(N(C)CCO)nc4s3)ccc2o1	20.6 µg/mL (≈ 53 µM)	1300 nM	37.7 min	> 60 min	4.5 µg/mL (≈ 11.6 µM)	880 nM
O=C(Nc1ccc(-c2ccc(C(F)(F)F)cn2)cc1)c1cc2sc(NCCN3CCOCC3)nc2s1	44.3 µg/mL (≈ 83 µM)	210 nM	–	–	9.8 µg/mL (≈ 18.4 µM)	4500 nM
COc1ccc(NC(=O)c2cc3sc(N4CCCCC4)nc3s2)cc1	–	170 nM	–	–	–	830 nM
NNC(=O)c1ccncc1 [ISONIAZID]	–	350 nM	–	–	–	400 nM
CO[C@H]1/C=C/O[C@@]2(C)Oc3c(C)c(O)c4c(O)c(c(/C=N/N5CCN(C)CC5)c(O)c4c3C2=O)NC(=O)/C(C)=C\C=C\[C@H](C)[C@H](O)[C@@H](C)[C@@H](O)[C@@H](C)[C@H](OC(C)=O)[C@@H]1C [RIFAMPIN]	–	60 nM	–	–	–	10 nM
O=C(Nc1ccc(Cl)cc1)c1cc2sc(N3CCCCC3)nc2s1	–	110 nM	–	–	–	1100 nM
COc1ccc(NC(=O)c2cc3sc(N4CCOCC4)nc3s2)cc1	–	210 nM	> 60 min	57.6 min	–	1100 nM
Cc1nc2cc(NC(=O)c3cc4sc(N5CC(C)OC(C)C5)nc4s3)ccc2o1 (configuration not stated)	–	250 nM	–	–	–	1100 nM
COc1cc(NC(=O)c2cc3sc(N4CCCCC4)nc3s2)cc(OC)c1	–	> 20000 nM	33.6 min	24.5 min	–	> 20000 nM
O=C(Nc1ccc(O)cc1)c1cc2sc(N3CCCCC3)nc2s1	–	2750 nM	–	–	–	4800 nM
COc1ccc(N(C)C(=O)c2cc3sc(N4CCCCC4)nc3s2)cc1	–	> 20000 nM	–	–	–	> 20000 nM
O=C(Nc1ccc(-c2ccc(F)cc2)nc1)c1cc2sc(NCCN3CCOCC3)nc2s1	> 50 µg/mL	370 nM	–	–	0.57 µg/mL (≈ 1.18 µM)	4600 nM
COc1ccc(CNC(=O)c2cc3sc(N4CCCCC4)nc3s2)cc1	–	> 20000 nM	–	–	–	> 20000 nM
COc1ccc(NC(=O)c2cc3sc(N(C)C)nc3s2)cc1	–	270 nM	–	–	–	1600 nM
COc1ccc(NC(=O)c2cc3sc(N4CCN(C)CC4)nc3s2)cc1	–	110 nM	–	–	–	1300 nM
Cc1nc2cc(NC(=O)c3cc4sc(NCCN5CCOCC5)nc4s3)ccc2o1	37.1 µg/mL (≈ 83.6 µM)	470 nM	> 60 min	> 60 min	2.1 µg/mL (≈ 4.73 µM)	1350 nM
O=C(Nc1ccc(-c2ccc(F)nc2)cc1)c1cc2sc(NCCN3CCOCC3)nc2s1	1.5 µg/mL (≈ 3.1 µM)	100 nM	45.6 min	25.1 min	1.1 µg/mL (≈ 2.27 µM)	610 nM
COc1ccc(C(=O)Nc2cc3sc(N4CCCCC4)nc3s2)cc1	–	> 20000 nM	–	–	–	> 20000 nM
COc1ccc(-c2ccc(NC(=O)c3cc4sc(NCCN5CCOCC5)nc4s3)cc2)nc1	> 50 µg/mL	190 nM	< 30 min	< 30 min	0.2 µg/mL (≈ 0.404 µM)	1350 nM
Cc1nc2cc(NC(=O)c3cc4sc(N5CCC(CO)CC5)nc4s3)ccc2o1	–	230 nM	–	–	–	500 nM
COc1ccc(NC(=O)c2cc3sc(N4CCC(F)(F)CC4)nc3s2)cc1	–	330 nM	–	–	–	1100 nM
COc1ccc(NC(=O)c2cc3sc(N4CCNCC4)nc3s2)cc1	–	2100 nM	–	–	–	13700 nM
O=C(Nc1ccc(-c2ccc(Cl)cn2)cc1)c1cc2sc(NCCN3CCOCC3)nc2s1	43.4 µg/mL (≈ 86.8 µM)	210 nM	–	–	0.2 µg/mL (≈ 0.4 µM)	3200 nM
O=C(Nc1ccc(-c2ccc(F)cc2)cn1)c1cc2sc(NCCN3CCOCC3)nc2s1	44.2 µg/mL (≈ 91.4 µM)	360 nM	–	–	0.56 µg/mL (≈ 1.16 µM)	4700 nM
COc1ccc(NCc2cc3sc(N4CCCCC4)nc3s2)cc1	–	> 20000 nM	–	–	–	> 20000 nM
Cc1nc2cc(NC(=O)c3cc4sc(N5CCC(O)CC5)nc4s3)ccc2o1	9.7 µg/mL (≈ 23.4 µM)	460 nM	> 60 min	> 60 min	2.4 µg/mL (≈ 5.79 µM)	640 nM
Cc1ccc(-c2ccc(NC(=O)c3cc4sc(NCCN5CCOCC5)nc4s3)cc2)nc1	52.3 µg/mL (≈ 109 µM)	310 nM	27.1 min	20.9 min	1.3 µg/mL (≈ 2.71 µM)	1350 nM
Cc1nc2cc(NC(=O)c3cc4sc(N(C)CCCO)nc4s3)ccc2o1	–	700 nM	–	–	–	1000 nM
